Results taken from ChEMBL document CHEMBL1687915, “Synthesis and biological evaluation of analogues of AKT (protein kinase B) inhibitor-IV” (J Med Chem, 2011).
The source made the active and inactive calls. No cut-off for these calls is given here.

Columns and labels:
[1] = Antiviral activity against Parainfluenza virus 5 expressing renilla luciferase infected in HeLa cells assessed as inhibition viral replication by luciferase based reporter gene assay; assay type: functional, cell-based
Procedure, shortened: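 HeLa cells infected with 1 MOI of recombinant PIV5 carrying renilla luciferase between the HN and L genes, then incubated with compound. Cells harvested 1 day post infection and assayed for renilla luciferase. Screened first as singletons at 1 μM, then at 0.5 μM. IC50 taken from dose-response curves, at least triplicate.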

[2] = Inhibition of AKT -mediated FOXO1a nuclear export in human 786-O cells; assay type: cell-based
[3] = Cytotoxicity in human NHBE cells assessed as luciferase activity after 40 hrs by CellTiter-Glo luminescent cell viability assay; assay type: cell-based
Procedure, shortened: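 NHBE cells (passage 2, 2×10⁴ cells/cm²) grown on collagen-coated Transwell inserts, submerged for 5–7 days, then at air-liquid interface for a further 28 days (35 days total). Exposed to compound over a dose range, then viability read after 40 h as cellular ATP by CellTiter-Glo firefly luciferase. Triplicate or more.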

HeLa = assay: Cytotoxicity in human HeLa cells assessed as luciferase activity after 24 hrs by CellTiter-Glo luminescent cell viability assay; assay type: functional, cell-based
Procedure, shortened: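 Viability of HeLa cells measured after 24 h of compound exposure by cellular ATP (firefly luciferase, CellTiter-Glo) over a dose-response range. IC50 derived from the curves, triplicate or more.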

[4] = tested on: Mycolicibacterium fortuitum; assay: Antibacterial activity against 0.5 uM compound pretreated Mycobacterium fortuitum infected in human HeLa cells assessed as inhibition of bacterial replication; assay type: functional, organism-based
Procedure, shortened: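 HeLa cells seeded at 5×10^5/well in EMEM with 10% FBS overnight, 37 °C, 5% CO₂. Washed free of antibiotics, then infected with washed M. fortuitum in uptake buffer at MOI 5 for 24 h. After a warm DMEM wash, compound added at 0.5 μM in HeLa medium, with Triton X-100 (1%) and 0.1% DMSO controls. After 24 h more, cells lysed and plated for CFU on 7H11 agar. At least triplicate.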

[5] = Antiproliferative activity against human 786-O cells; assay type: functional, cell-based; details: 786-0
[6] = Mammalian orthorubulavirus 5, HeLa, read-out: IC50
[7] = Homo sapiens, NHBE, 40 h, read-out: IC50
[8] = Homo sapiens, HeLa, 24 h, read-out: IC50

| SMILES | IC50 [1, 6] | IC50 ([1]; hela) | IC50 [2] | IC50 [3, 7] | IC50 ([3]; nhbe) | IC50 (HeLa; [8]) | IC50 (HeLa; hela) | Activity [4] | IC50 [5] |
| --- | --- | --- | --- | --- | --- | --- | --- | --- | --- |
| CC[n+]1c(/C=C/N(C)c2ccccc2)n(-c2ccccc2)c2ccc(-c3nc4ccccc4s3)cc21 | 520 nM | Dose-dependent effect | 625 nM | 3180 nM | Dose-dependent effect | 670 nM | Dose-dependent effect | inactive | < 1250 nM |
| CCCCCCCCCCCC[n+]1c(/C=C/N(C)c2ccccc2)n(-c2ccccc2)c2ccc(-c3nc4ccccc4s3)cc21.[I-] | 250 nM | Dose-dependent effect | – | > 5000 nM | Dose-dependent effect | 440 nM | Dose-dependent effect | inactive | – |
| CN(/C=C/c1n(-c2ccccc2)c2ccc(-c3nc4ccccc4s3)cc2[n+]1CCc1ccccc1)c1ccccc1.[I-] | 590 nM | Dose-dependent effect | – | 5000 nM | Dose-dependent effect | 620 nM | Dose-dependent effect | inactive | – |
| CCCCCC[n+]1c(/C=C/N(C)c2ccccc2)n(-c2ccccc2)c2ccc(-c3nc4ccccc4s3)cc21.[I-] | 410 nM | Dose-dependent effect | – | > 5000 nM | Dose-dependent effect | 420 nM | Dose-dependent effect | inactive | – |
